The record followed here is ChEMBL document CHEMBL1136891, “1,3-dialkyl-8-N-substituted benzyloxycarbonylamino-9-deazaxanthines as potent adenosine receptor ligands: Design, synthesis, structure-affinity and structure-selectivity relationships” (Bioorg Med Chem, 2009).

The target in series [1] is T1, Adenosine receptor A2b (Homo sapiens, UniProt P29275).
T1 sequence (P29275 whole entry): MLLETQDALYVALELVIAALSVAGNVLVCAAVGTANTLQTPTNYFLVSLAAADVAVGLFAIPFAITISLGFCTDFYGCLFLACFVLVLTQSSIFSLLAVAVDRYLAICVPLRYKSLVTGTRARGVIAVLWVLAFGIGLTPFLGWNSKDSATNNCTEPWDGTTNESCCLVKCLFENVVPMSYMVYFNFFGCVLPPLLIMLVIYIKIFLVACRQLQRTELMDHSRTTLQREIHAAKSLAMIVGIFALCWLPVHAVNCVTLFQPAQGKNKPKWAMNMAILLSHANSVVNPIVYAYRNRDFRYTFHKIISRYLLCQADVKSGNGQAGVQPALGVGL
The series can be described thus: Displacement of [3H]DPCPX from human recombinant adenosine A2B receptor expressed in HEK293 cells by beta scintillation counter. It is filed as cell-based. A digest of the protocol:
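Competition binding on membranes from transfected HEK-293 cells expressing hA2B, using 35 nM [3H]DPCPX. Non-specific binding was defined with NECA. Incubation was 30 min at 25 °C, followed by filtration and scintillation counting. Ki values are means of two independent experiments in duplicate.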

Series [2] addresses T2, Adenosine receptor A2a (Homo sapiens, UniProt P29274). The series can be described thus: Displacement of [3H]ZM241385 from human recombinant adenosine A2A receptor expressed in HeLa cells by beta scintillation counter. The format is cell-based.
The species named for a further series is Homo sapiens. The series can be described thus: Selectivity index, ratio of Ki for human recombinant adenosine A2A receptor to Ki for human recombinant adenosine A2B receptor. A digest of the protocol:
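Competition binding on membranes at 25 °C for 30 min, then filtration and beta scintillation counting. hA2A: transfected HeLa cells, 3 nM [3H]ZM241385, non-specific binding with 50 µM NECA. hA2B: transfected HEK-293 cells, 35 nM [3H]DPCPX, non-specific binding with 400 µM NECA. Ki values are means of two independent duplicate experiments. SI = Ki hA2A / Ki hA2B.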

Series [3] has as its target T3, Adenosine receptor A2b (Homo sapiens) (UniProt P29275).
T3 sequence (whole entry): T1 sequence (P29275 whole entry)
The experiment in a line: Displacement of [3H]DPCPX from human recombinant adenosine A2B receptor expressed in HEK293 cells at 1 uM by beta scintillation counter. It is filed as cell-based.

A short description of series [4]: Solubility in water. It is filed as physicochemical. A digest of the protocol: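 Compound stock at 1 mg/ml in DMSO, added in small portions (typically 14 additions) to 50 mM Tris/HCl pH 7.4 at room temperature, keeping final DMSO below 5%. Precipitation was detected as light-scattering absorbance at 600–820 nm. The solubility limit was taken from a bilinear fit of absorbance versus DMSO added. Mean ± SEM of two assays.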

Another series addresses T4, Adenosine receptor A1 (Homo sapiens, UniProt P30542).
T4 sequence (P30542 whole entry): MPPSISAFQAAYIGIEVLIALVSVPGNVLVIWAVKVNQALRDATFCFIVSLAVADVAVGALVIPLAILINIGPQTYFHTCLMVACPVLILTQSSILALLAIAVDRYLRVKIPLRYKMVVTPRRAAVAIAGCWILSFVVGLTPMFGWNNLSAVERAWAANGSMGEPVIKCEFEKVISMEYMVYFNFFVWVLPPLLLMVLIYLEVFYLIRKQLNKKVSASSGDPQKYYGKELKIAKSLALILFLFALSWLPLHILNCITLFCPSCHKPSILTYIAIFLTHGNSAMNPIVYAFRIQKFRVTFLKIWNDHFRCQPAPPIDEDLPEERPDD
The series can be described thus: Displacement of [3H]DPCPX from human recombinant adenosine A1 receptor expressed in CHO cells by beta scintillation counter. The format is cell-based. A digest of the protocol: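 Membranes from CHO cells expressing hA1, labelled with 2 nM [3H]DPCPX. Non-specific binding was defined with excess (R)-PIA. Incubated 25 °C for 60 min, then filtered and counted. Ki values are means of two independent experiments with duplicate points.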

For a further series, the target named is T5, Adenosine receptor A3 (Homo sapiens, UniProt P0DMS8).
T5 sequence (P0DMS8 whole entry): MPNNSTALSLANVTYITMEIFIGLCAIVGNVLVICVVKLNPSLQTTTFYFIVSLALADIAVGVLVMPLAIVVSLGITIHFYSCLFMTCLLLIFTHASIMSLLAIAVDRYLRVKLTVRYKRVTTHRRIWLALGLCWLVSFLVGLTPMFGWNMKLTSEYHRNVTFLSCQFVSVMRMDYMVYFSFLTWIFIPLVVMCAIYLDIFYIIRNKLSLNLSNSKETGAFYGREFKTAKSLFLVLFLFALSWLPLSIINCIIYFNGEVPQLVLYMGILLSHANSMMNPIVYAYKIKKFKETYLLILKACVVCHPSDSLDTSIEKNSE
The experiment in a line: Displacement of [3H]NECA from human recombinant adenosine A3 receptor expressed in HeLa cells by beta scintillation counter. The format is cell-based. The method, boiled down:
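HeLa-hA3 membranes labelled with 30 nM [3H]NECA. Non-specific binding was defined with (R)-PIA. Incubation was 180 min at 25 °C, then filtration and scintillation counting. Ki values are means of two independent experiments with duplicate points.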

The target of series [5] is T6, Adenosine receptor A2b (Rattus norvegicus, UniProt P29276).
T6 sequence (P29276 whole entry): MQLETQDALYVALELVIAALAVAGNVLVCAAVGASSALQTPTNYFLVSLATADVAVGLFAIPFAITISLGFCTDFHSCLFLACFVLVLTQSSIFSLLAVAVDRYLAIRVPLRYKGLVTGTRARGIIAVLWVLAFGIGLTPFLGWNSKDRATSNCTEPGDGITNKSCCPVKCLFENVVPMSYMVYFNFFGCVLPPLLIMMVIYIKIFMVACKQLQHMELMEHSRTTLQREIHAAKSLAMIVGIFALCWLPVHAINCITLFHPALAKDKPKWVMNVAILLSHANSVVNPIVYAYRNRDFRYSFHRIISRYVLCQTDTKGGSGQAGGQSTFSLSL
The series can be described thus: Antagonist activity at adenosine A2B receptor in Wistar-Kyoto rat colon assessed as inhibition of NECA-induced relaxation after 30 mins. The following applies: read-out: pA2 (converted).

Series [6] addresses Adenosine receptor A2a (Rattus norvegicus, UniProt P30543). The experiment in a line: Antagonist activity at adenosine A2A receptor in Wistar-Kyoto rat aorta assessed as inhibition of phenylephrine-induced contraction treated 30 mins before phenylephrine challenge measured after 60 mins.
Series [7] has as its target T2, Adenosine receptor A2a. The series can be described thus: Displacement of [3H]ZM241385 from human recombinant adenosine A2A receptor expressed in HeLa cells at 1 uM by beta scintillation counter.

Structures are written as SMILES. ≈ marks a conversion by molar mass, not a printed value.

T2 sequence (P29274 whole entry): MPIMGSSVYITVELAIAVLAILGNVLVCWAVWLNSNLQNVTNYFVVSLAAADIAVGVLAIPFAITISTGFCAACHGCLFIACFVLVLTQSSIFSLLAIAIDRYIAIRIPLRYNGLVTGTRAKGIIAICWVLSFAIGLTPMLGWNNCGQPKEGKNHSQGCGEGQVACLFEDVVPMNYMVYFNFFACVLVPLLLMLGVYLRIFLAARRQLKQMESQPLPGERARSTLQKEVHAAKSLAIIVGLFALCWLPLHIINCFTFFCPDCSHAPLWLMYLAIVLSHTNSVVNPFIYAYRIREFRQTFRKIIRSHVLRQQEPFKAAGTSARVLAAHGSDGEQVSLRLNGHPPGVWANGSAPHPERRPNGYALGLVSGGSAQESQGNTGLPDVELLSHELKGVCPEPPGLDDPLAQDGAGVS
Chain of Adenosine receptor A2a (Rattus norvegicus, UniProt P30543) (P30543 whole entry): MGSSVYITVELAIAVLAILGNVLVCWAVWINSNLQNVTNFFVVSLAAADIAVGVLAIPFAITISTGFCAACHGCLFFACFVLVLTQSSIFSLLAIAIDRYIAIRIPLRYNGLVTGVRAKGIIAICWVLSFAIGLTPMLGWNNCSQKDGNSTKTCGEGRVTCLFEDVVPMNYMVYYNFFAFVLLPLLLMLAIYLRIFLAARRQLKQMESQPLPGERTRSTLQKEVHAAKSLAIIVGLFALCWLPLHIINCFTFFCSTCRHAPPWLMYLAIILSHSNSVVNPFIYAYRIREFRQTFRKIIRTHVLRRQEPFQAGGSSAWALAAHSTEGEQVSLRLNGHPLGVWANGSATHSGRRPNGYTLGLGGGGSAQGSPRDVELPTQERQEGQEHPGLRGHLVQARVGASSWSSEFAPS

With `Cn1c(=O)c2[nH]c(-c3ccc(COC(=O)NCc4ccccc4)cc3)cc2n(C)c1=O`, the Ki on Adenosine receptor A2b [1] was 16.2 nM; at Adenosine receptor A2a [2], 1000 nM. The Ratio Ki in the series filed under Homo sapiens was 61.6.

In the case of `CCCn1c(=O)c2[nH]c(-c3ccc(COC(=O)N4CCN(c5ccccc5)CC4)cc3)cc2n(CCC)c1=O`, the inhibitory constant (Ki) on Adenosine receptor A2a [2] worked out at 447 nM. Moreover, the inhibition in series [3] is 46%.

On to `CCCn1c(=O)c2[nH]c(-c3ccc(COC(=O)Nc4cccs4)cc3)cc2n(CCC)c1=O`, for which the values for the inhibition constant (Ki) on Adenosine receptor A2b [1] and at Adenosine receptor A2a [2] were 602 nM and 2240 nM, respectively. For the same compound, the Ratio Ki in the series filed under Homo sapiens is 3.7.

For the compound `Cn1c(=O)c2[nH]c(-c3ccc(COC(=O)Nc4ccccn4)cc3)cc2n(C)c1=O`, the results for the Ki on Adenosine receptor A2b [1] and on Adenosine receptor A2a [2] were 81.3 nM and 490 nM, respectively. In the series filed under Homo sapiens, the Ratio Ki amounted to 6.

As to `CCCn1c(=O)c2[nH]c(-c3ccc(COC(=O)Nc4ccccc4)cc3)cc2n(CCC)c1=O`, the concentration in solution in series [4] (solubility) was 27 µg/mL (≈ 58.6 µM). Also, the inhibitory constant (Ki) on Adenosine receptor A1 came to 20.4 nM; on Adenosine receptor A2b [1], 7.1 nM; at Adenosine receptor A2a [2], 28.8 nM; on Adenosine receptor A3 it was 331 nM. In addition, the Ratio Ki in the series filed under Homo sapiens came out at 4.1.

`Cn1c(=O)c2[nH]c(-c3ccc(COC(=O)Nc4ccsc4)cc3)cc2n(C)c1=O`: the concentration in solution in [4] (solubility) came to 21.5 µg/mL (≈ 52.4 µM). In addition, the Ki is 10 nM on Adenosine receptor A1, 0.8 nM at Adenosine receptor A2b [1], 10.5 nM on Adenosine receptor A2a [2] and 363 nM at Adenosine receptor A3. Moreover, the Kb is 2.19 nM at Adenosine receptor A2b [5] and 28.2 nM at Adenosine receptor A2a [6]. Also, the Ratio Ki in the series filed under Homo sapiens is 12.6.

For `Cn1c(=O)c2[nH]c(-c3ccc(COC(=O)N4CCN(c5ccccc5)CC4)cc3)cc2n(C)c1=O`, the Ki stood at 11.5 nM on Adenosine receptor A2b [1] and 132 nM at Adenosine receptor A2a [2]. In addition, in the series filed under Homo sapiens, the Ratio Ki was determined as 11.5.

For the compound `Cn1c(=O)c2[nH]c(-c3ccc(COC(=O)Nc4ccco4)cc3)cc2n(C)c1=O`, the Ki at Adenosine receptor A2b [1] was 3.2 nM; at Adenosine receptor A2a [2], 18.2 nM. Besides, the Ratio Ki in the series listed under Homo sapiens was 5.6.

`Cn1c(=O)c2[nH]c(-c3ccc(COC(=O)Nc4cccs4)cc3)cc2n(C)c1=O`: the Ki came to 1 nM at Adenosine receptor A2b [1] and 15.1 nM on Adenosine receptor A2a [2]. Also, the Ratio Ki in the series filed under Homo sapiens is 15.1.

Turning to `Cn1c(=O)c2[nH]c(-c3ccc(COC(=O)Nc4ccccc4)cc3)cc2n(C)c1=O`, the Ki turned out to be 2.2 nM at Adenosine receptor A1, 2.8 nM on Adenosine receptor A2b [1], 34.7 nM on Adenosine receptor A2a [2] and 275 nM on Adenosine receptor A3. The Ratio Ki in the series listed under Homo sapiens came out at 12.6.

Consider `CCCn1c(=O)c2[nH]c(-c3ccc(COC(=O)Nc4ccccc4)cc3)cc2n(C)c1=O`, for which the inhibition at Adenosine receptor A2a [7] was 15%. Besides, the Ki at Adenosine receptor A2b [1] was determined as 13.8 nM.

As for `CCCn1c(=O)c2[nH]c(-c3ccc(COC(=O)Nc4ccon4)cc3)cc2n(CCC)c1=O`, the Ki at Adenosine receptor A2b [1] amounted to 1.7 nM; on Adenosine receptor A2a [2] it was 21.9 nM. Moreover, in the series listed under Homo sapiens, the Ratio Ki was determined as 12.9.

On to `Cn1c(=O)c2[nH]c(-c3ccc(COC(=O)N4CCc5ccccc5C4)cc3)cc2n(C)c1=O`, for which the inhibitory constant (Ki) was found to be 2.1 nM at Adenosine receptor A2b [1] and 43.7 nM on Adenosine receptor A2a [2]. The Ratio Ki in the series listed under Homo sapiens stood at 20.4.

In the case of `CCCn1c(=O)c2[nH]c(-c3ccc(COC(=O)Nc4cc[nH]n4)cc3)cc2n(CCC)c1=O`, the inhibition constant (Ki) at Adenosine receptor A2b [1] stood at 5.9 nM; on Adenosine receptor A2a [2], 10 nM. In the series listed under Homo sapiens, the Ratio Ki came to 1.7.

With `CCCn1c(=O)c2[nH]c(-c3ccc(COC(=O)N4CCN(c5ccc(F)cc5)CC4)cc3)cc2n(CCC)c1=O`, the Ki on Adenosine receptor A2b [1] worked out at 42.7 nM; at Adenosine receptor A2a [2] it was 50.1 nM. For the same compound, the Ratio Ki in the series filed under Homo sapiens came out at 1.2.

Turning to `CCCn1c(=O)c2[nH]c(-c3ccc(COC(=O)N4CCN(c5cccc(Cl)c5)CC4)cc3)cc2n(CCC)c1=O`, the Ki turned out to be 24 nM on Adenosine receptor A2b [1] and 28.2 nM at Adenosine receptor A2a [2]. Also, in the series filed under Homo sapiens, the Ratio Ki is 1.2.

`CCCn1c(=O)c2[nH]c(-c3ccc(COC(=O)Nc4ccsc4)cc3)cc2n(CCC)c1=O`: the Ki turned out to be 501 nM on Adenosine receptor A2b [1] and 3310 nM at Adenosine receptor A2a [2]. In addition, the Ratio Ki in the series filed under Homo sapiens was 6.6.

For `CCCn1c(=O)c2[nH]c(-c3ccc(COC(=O)Nc4cnccn4)cc3)cc2n(CCC)c1=O`, the Ki on Adenosine receptor A2b [1] is 7.8 nM; on Adenosine receptor A2a [2], 35.5 nM. Moreover, in the series listed under Homo sapiens, the Ratio Ki worked out at 4.6.

With `Cn1c(=O)c2[nH]c(-c3ccc(COC(=O)Nc4ccc(F)cc4)cc3)cc2n(C)c1=O`, the Ki worked out at 17.8 nM at Adenosine receptor A1, 9.5 nM at Adenosine receptor A2b [1], 72.4 nM on Adenosine receptor A2a [2] and 871 nM at Adenosine receptor A3. Besides, in the series filed under Homo sapiens, the Ratio Ki worked out at 7.6.

With `CCCn1c(=O)c2[nH]c(-c3ccc(COC(=O)Nc4ccc(F)cc4)cc3)cc2n(CCC)c1=O`, the Ki on Adenosine receptor A1 was 0.4 nM; on Adenosine receptor A2b [1], 2 nM; on Adenosine receptor A2a [2], 118 nM; on Adenosine receptor A3, 71 nM. Moreover, in the series listed under Homo sapiens, the Ratio Ki is 59.
